Data as given in paper PMC3102533 (ChemMedChem, 2009).

Biological target: T1, recombinant Lyp (Homo sapiens, UniProt Q9Y2R2)
T1 sequence (Q9Y2R2 2-309): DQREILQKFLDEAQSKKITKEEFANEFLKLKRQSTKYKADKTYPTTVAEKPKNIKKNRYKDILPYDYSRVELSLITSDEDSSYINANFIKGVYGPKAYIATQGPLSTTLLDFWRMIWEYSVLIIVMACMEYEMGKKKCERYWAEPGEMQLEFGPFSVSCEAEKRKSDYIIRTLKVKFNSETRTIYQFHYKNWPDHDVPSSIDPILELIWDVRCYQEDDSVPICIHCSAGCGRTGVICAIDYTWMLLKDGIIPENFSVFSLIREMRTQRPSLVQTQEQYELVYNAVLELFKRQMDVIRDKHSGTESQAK
Assay: Lyp enzymatic assay, IC50 measurements
Assay type: biochemical
Conditions: compared with compound 7 (analogue lacks the nitro group)
Summary of the method: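 GST-fused Lyp catalytic domain (residues 2–309) was expressed in E. coli BL21 DE3 and purified by glutathione affinity and Superdex S-200. DiFMUP hydrolysis was measured at 48 μM substrate (Km) and 30°C in 20 mM Bis-Tris pH 6.0 (ionic strength 20 mM, NaCl) with 1 mM DTT, 1% PEG 8000 and 5% DMSO. Initial rates were read at ex 360/em 460 nm and corrected with a no-enzyme control. IC50 came from fitting relative activity against inhibitor concentration.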

Question: For `O=C(Nc1ccc(I)cc1C(=O)O)c1ccccc1` [2-benzamido-5-iodobenzoic acid], which “fold less inhibitory activity against Lyp” value is on record?
Answer: 157 fold
